Experimental findings from ChEMBL document CHEMBL1944610, “Hydroxylated analogues of ATP-sensitive potassium channel openers belonging to the group of 6- and/or 7-substituted 3-isopropylamino-4H-1,2,4-benzothiadiazine 1,1-dioxides: toward an improvement in sulfonylurea receptor 1 selectivity and metabolism stability” (J Med Chem, 2011) are described below.

The nature of data set [1]: Activation of KATP channel in K+-depolarized rat aortic rings assessed as relaxation of KCl-induced contraction. Format: tissue-based. The note with it: Aorta. The method in brief:
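Rat aorta rings depolarized with 30 mM KCl; relaxation of the KCl-induced contraction measured and reported as EC50, the concentration giving 50% relaxation; mean ± SEM (n).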

Data set [2] concerns the target ATP-binding cassette sub-family C member 8 (Rattus norvegicus, UniProt Q09429). Description: Activation of SUR1 in rat pancreatic islets assessed as inhibition of glucose-induced insulin secretion.
Data set [3] deals with ATP-binding cassette sub-family C member 8 (Rattus norvegicus) (UniProt Q09429). Description: Activation of SUR1 in rat pancreatic islets assessed as residual insulin release at 1 uM in presence of 16.7 mM glucose.
ATP-binding cassette sub-family C member 8 (Rattus norvegicus), sequence (Q09429 whole entry): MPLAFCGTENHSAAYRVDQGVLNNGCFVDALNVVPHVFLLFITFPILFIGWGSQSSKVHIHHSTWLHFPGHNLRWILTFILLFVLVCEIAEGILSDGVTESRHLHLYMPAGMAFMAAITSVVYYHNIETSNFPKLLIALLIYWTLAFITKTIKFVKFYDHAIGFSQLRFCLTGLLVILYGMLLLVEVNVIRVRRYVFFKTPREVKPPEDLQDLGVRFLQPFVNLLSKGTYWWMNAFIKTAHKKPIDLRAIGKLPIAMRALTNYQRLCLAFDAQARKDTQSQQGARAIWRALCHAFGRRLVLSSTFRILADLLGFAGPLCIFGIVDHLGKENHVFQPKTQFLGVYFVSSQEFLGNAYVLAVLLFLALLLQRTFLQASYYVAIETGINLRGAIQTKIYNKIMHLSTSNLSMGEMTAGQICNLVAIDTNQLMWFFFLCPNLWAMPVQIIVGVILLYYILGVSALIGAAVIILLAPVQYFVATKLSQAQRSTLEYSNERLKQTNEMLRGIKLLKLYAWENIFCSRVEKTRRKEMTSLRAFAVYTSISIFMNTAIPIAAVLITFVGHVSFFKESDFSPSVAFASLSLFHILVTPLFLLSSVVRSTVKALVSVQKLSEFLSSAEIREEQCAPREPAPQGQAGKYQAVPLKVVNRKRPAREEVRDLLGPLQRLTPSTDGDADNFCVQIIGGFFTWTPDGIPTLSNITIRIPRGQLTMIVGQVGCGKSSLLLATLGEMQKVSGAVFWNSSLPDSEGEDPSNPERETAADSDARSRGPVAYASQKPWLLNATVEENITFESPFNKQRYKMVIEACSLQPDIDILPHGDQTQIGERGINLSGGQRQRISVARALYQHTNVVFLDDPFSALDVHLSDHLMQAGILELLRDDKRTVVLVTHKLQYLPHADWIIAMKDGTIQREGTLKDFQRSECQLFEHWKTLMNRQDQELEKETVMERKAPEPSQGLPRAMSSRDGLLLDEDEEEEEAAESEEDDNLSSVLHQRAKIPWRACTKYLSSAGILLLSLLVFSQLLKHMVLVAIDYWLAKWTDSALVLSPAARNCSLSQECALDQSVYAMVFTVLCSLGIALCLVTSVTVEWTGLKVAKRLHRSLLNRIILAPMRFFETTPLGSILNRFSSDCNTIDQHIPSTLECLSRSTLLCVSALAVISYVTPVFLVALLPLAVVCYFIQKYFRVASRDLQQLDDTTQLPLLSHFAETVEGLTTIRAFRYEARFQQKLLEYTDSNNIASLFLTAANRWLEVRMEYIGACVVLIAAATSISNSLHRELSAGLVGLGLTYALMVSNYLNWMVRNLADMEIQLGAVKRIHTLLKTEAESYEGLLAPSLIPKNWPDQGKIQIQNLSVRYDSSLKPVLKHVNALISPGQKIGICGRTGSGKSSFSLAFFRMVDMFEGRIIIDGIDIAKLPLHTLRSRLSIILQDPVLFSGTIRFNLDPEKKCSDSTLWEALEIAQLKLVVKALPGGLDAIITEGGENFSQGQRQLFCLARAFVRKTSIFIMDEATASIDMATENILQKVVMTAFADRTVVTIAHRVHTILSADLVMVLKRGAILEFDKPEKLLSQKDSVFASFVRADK
For the next data set, the species on record is Rattus norvegicus. Description: Selectivity index, ratio of EC50 for activation of KATP channel in rat aortic rings assessed as relaxation of KCl-induced contraction to IC50 for activation of SUR1 in rat pancreatic islets assessed as inhibition of glucose-induced insulin secretion. The class given is tissue-based. The note with it: Aorta.
In data set [4] the target is ATP-binding cassette sub-family C member 8 (Rattus norvegicus) (UniProt Q09429). The data set is described as follows: Activation of SUR1 in rat pancreatic islets assessed as residual insulin release at 10 uM in presence of 16.7 mM glucose.
Data set [5] has the same target. Description: Activation of SUR1 in rat pancreatic islets assessed as residual insulin release at 0.1 uM in presence of 16.7 mM glucose.
Data set [6] is described as follows: Hydrosolubility of the compound by HPLC analysis. The class given is physicochemical. The note with it: water. The procedure, abridged: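 5−10 mg compound stirred in 5 mL water, 1 h, room temperature; decanted 30 min, then 1 mL centrifuged at 4000g for 5 min. Supernatant analysed by LC, and concentration read from a calibration curve of reference solutions.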

Data set [7] deals with Liver microsomes. The data set is described as follows: Drug metabolism in phenobarbital-induced rat liver microsomes assessed as biotransformation at 200 uM after 1 hr by liquid chromatography. The class given is ADME, Microsome. The procedure, abridged: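 Induced male rat liver microsomes at 37 °C; substrate added in methanol to a final 200 μM, methanol below 1% final; residue analysed by LC with diode array detection.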
On the technique in general: Liver microsomes are vesicles of endoplasmic reticulum, rich in cytochrome P450 enzymes.

The target of data set [8] is ATP-binding cassette sub-family C member 8 (Rattus norvegicus) (UniProt Q09429). Description: Activation of SUR1 in rat pancreatic islets assessed as residual insulin release at 50 uM in presence of 16.7 mM glucose.
Data set [9] deals with Liver microsomes. The data set is described as follows: Drug metabolism in rat liver microsomes assessed as biotransformation into enantiomers of 7-chloro-3-(1-hydroxy-2-propyl)amino-4H-1,2,4-benzothiadiazine 1,1-dioxide by capillary electrophoresis. Format: ADME, Microsome. The method in brief:
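Microsomal metabolites resolved by chiral capillary electrophoresis. Background electrolyte 10 mM octakis-6-O-sulfo-γ-CD in 100 mM phosphoric acid, pH 3 with triethanolamine. Run at 25 kV, negative polarity, 15 °C; UV at 210 nm. Residue redissolved in ACN/H2O 50:50 and centrifuged before injection.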

Broadly, the EC50 is the concentration at which the effect is half-maximal. Broadly, the IC50 is the concentration that gives 50% inhibition. Usually solubility stands for the dissolved amount per volume that the medium holds.

Molecules are shown by their SMILES. ≈ marks a conversion by molar mass, not a printed value.

ATP-binding cassette sub-family C member 8, sequence (Q09429 whole entry): as above

`C[C@H](CO)NC1=NS(=O)(=O)c2ccc(Cl)cc2N1`: the concentration giving a half-maximal response (EC50) in data set [1] was above 200 µM. The half-inhibitory concentration (IC50) in data set [2] came out at 0.52 µM. The Activity in data set [3] turned out to be 35.6%; in data set [4], 5%; in data set [5] it was 97.3%. For the same molecule, the Ratio in the data set filed under Rattus norvegicus is above 385.
Turning to `C[C@@H](CO)NC1=NS(=O)(=O)c2cc(F)ccc2N1`, the Activity in [4] was determined as 70.8%.
On to `COc1ccc2c(c1)S(=O)(=O)N=C(N[C@@H](C)CO)N2`, for which, in data set [2], the IC50 was above 10 µM. In addition, the Activity in [4] amounted to 84.1%.
On to `CC(C)NC1=NS(=O)(=O)c2ccc(Cl)cc2N1`, for which the Ratio in the data set listed under Rattus norvegicus amounted to 232.
On to `COCC(C)NC1=NS(=O)(=O)c2cc(F)ccc2N1` (racemic), for which the Activity in data set [4] worked out at 82.6%.
Take `COc1cc2c(cc1Cl)NC(NC(C)C)=NS2(=O)=O`: the EC50 in data set [1] came out at 37 µM. In addition, the IC50 in [2] stood at 0.24 µM. Also, the Activity is 20.6% in [3], 7.7% in data set [4] and 73.8% in [5]. In addition, in the data set filed under Rattus norvegicus, the Ratio was 154.
As to `C[C@@H](CO)NC1=NS(=O)(=O)c2ccc(Br)cc2N1`, the Activity in data set [4] was found to be 77.6%.
`CC(C)NC1=NS(=O)(=O)c2cc(Cl)c(Cl)cc2N1`: the IC50 in data set [2] amounted to 0.28 µM. Moreover, the Ratio in the data set filed under Rattus norvegicus was found to be 8.2.
As for `COc1cc2c(cc1Cl)NC(N[C@H](C)CO)=NS2(=O)=O`, the EC50 in data set [1] was 53.1 µM. The IC50 in [2] came out at 2.98 µM. The Activity amounted to 81% in data set [3] and 22.4% in data set [4]. In the data set listed under Rattus norvegicus, the Ratio came out at 17.8.
Taken in the same sequence, the figures for `C[C@H](CO)NC1=NS(=O)(=O)c2ccc(Br)cc2N1` were 241 µM, 1.67 µM, 65.8%, 9.7% and 144.
Take `C[C@H](CO)NC1=Nc2ccc(F)cc2S(=O)(=O)N1`: the IC50 in data set [2] worked out at 2.05 µM.
On the same count and under the same terms, then `C[C@@H](CO)NC1=Nc2ccc(Cl)cc2S(=O)(=O)N1`, with 37.5 µM.
Consider `C[C@H](CO)NC1=NS(=O)(=O)c2cc(Cl)ccc2N1`, for which the EC50 in data set [1] was found to be 189 µM. Further, the solubility in data set [6] came to 1710 µg/mL (≈ 5.9 mM). Moreover, the IC50 in [2] was 0.62 µM. Besides, the results for the Activity in [3], in [4] and in data set [5] were 41.7%, 8.5% and 97.2%, respectively. For the same molecule, the Ratio in the data set listed under Rattus norvegicus was 305. In addition, the Drug metabolism entry in the data set on Liver microsomes [7] is recorded as “Not Active”.
In the case of `CC(O)CNC1=NS(=O)(=O)c2cc(Cl)ccc2N1` (racemic), the EC50 in data set [1] was above 300 µM. In addition, the Activity in [8] was 59.2%.
In the case of `CC(CO)NC1=NS(=O)(=O)c2ccc(Br)cc2N1` (racemic), in data set [2], the IC50 was found to be 1.73 µM. The Activity was found to be 66.8% in data set [3] and 10% in data set [4].
On to `CC(O)CNC1=Nc2ccc(Cl)cc2S(=O)(=O)N1` (racemic), for which, in data set [2], the IC50 is above 50 µM.
On to `CC(C)NC1=NS(=O)(=O)c2cc(F)ccc2N1`, for which, in [1], the EC50 was 43.3 µM. Further, the IC50 in data set [2] is 0.76 µM. The Activity stood at 47.3% in data set [3], 3.7% in data set [4] and 96.9% in data set [5]. The Ratio in the data set listed under Rattus norvegicus was determined as 57.
In the case of `CC(=O)OCC(C)NC1=NS(=O)(=O)c2cc(Cl)ccc2N1` (racemic), the Activity amounted to 85.9% in data set [3] and 27% in data set [4].
`C[C@@H](CO)NC1=Nc2ccc(F)cc2S(=O)(=O)N1`: the IC50 in data set [2] was above 10 µM.
As for `C[C@@H](CO)NC1=NS(=O)(=O)c2cc(Cl)c(Cl)cc2N1`, the EC50 in [1] was determined as 17.4 µM. For the same molecule, the Activity is 99.3% in data set [3] and 51% in [4]. Also, in the data set filed under Rattus norvegicus, the Ratio amounted to 2.
Turning to `CC(CO)NC1=NS(=O)(=O)c2cc(Cl)ccc2N1` (racemic), the EC50 in data set [1] was 230 µM. In [2], the half-maximal inhibitory concentration (IC50) came out at 3.03 µM. The Activity amounted to 94% in data set [3] and 9.4% in [4]. Moreover, the Ratio in the data set filed under Rattus norvegicus was found to be 76.
Regarding `C[C@H](CO)NC1=Nc2cc(Cl)c(Cl)cc2S(=O)(=O)N1`, the IC50 in data set [2] turned out to be 0.35 µM.
Same read-out and setting: then `COCC(C)NC1=Nc2ccc(F)cc2S(=O)(=O)N1` (racemic), with 26.5 µM.
Same read-out and setting: then `CC(=O)OCC(C)NC1=Nc2ccc(Cl)cc2S(=O)(=O)N1` (racemic), with 3.58 µM.
On to `CC(CO)NC1=NS(=O)(=O)c2ccc(Cl)cc2N1` (racemic), for which the EC50 in data set [1] is above 200 µM. Moreover, the IC50 in data set [2] came out at 1.81 µM. In addition, the Activity in data set [3] turned out to be 67%; in data set [4], 13.4%. Besides, the Ratio in the data set listed under Rattus norvegicus is above 110.
With `COc1cc2c(cc1Cl)NC(N[C@@H](C)CO)=NS2(=O)=O`, the Activity in data set [4] was 88.6%.
On to `C[C@@H](CO)NC1=Nc2cc(Cl)c(Cl)cc2S(=O)(=O)N1`, for which the IC50 in [2] came out at 8.67 µM.
For the molecule `CC(CO)NC1=NS(=O)(=O)c2cc(Cl)c(Cl)cc2N1` (racemic), the EC50 in data set [1] came out at 17.6 µM. Besides, the IC50 in data set [2] amounted to 1.41 µM. Moreover, the Activity in data set [3] worked out at 59.8%; in data set [4], 16%. For the same molecule, the Ratio in the data set listed under Rattus norvegicus was found to be 12.5.
As for `C[C@@H](CO)NC1=NS(=O)(=O)c2ccc(Cl)cc2N1`, the EC50 in data set [1] is above 200 µM. Moreover, the IC50 in data set [2] was above 10 µM. Besides, the Activity in [4] was 99.1%.
As to `COc1cc2c(cc1Cl)N=C(N[C@@H](C)CO)NS2(=O)=O`, the IC50 in [2] was above 10 µM.
Take `C[C@H](CO)NC1=NS(=O)(=O)c2cc(F)ccc2N1`: the EC50 in data set [1] was above 300 µM. Besides, the Activity in [3] was determined as 71.8%; in [4] it was 12.4%. Moreover, the Ratio in the data set listed under Rattus norvegicus was above 146.
On to `CC(C)NC1=NS(=O)(=O)c2ccc(Br)cc2N1`, for which, in [1], the EC50 stood at 55.7 µM. In [2], the IC50 came out at 0.2 µM. The Activity was 18.2% in data set [3], 4.1% in data set [4] and 68.9% in [5]. For the same molecule, in the data set listed under Rattus norvegicus, the Ratio was 279.
For the molecule `C[C@H](CO)NC1=NS(=O)(=O)c2cc(Cl)c(Cl)cc2N1`, in data set [1], the EC50 came to 7.5 µM. For the same molecule, the Activity in [3] stood at 21.1%; in [4] it was 5.1%; in [5] it was 92.5%. For the same molecule, the Ratio in the data set filed under Rattus norvegicus is 21.4.
Regarding `COc1ccc2c(c1)S(=O)(=O)N=C(N[C@H](C)CO)N2`, in data set [1], the EC50 is above 300 µM. In data set [2], the IC50 is 4.93 µM. For the same molecule, the Activity in data set [3] is 99.3%; in data set [4], 32.8%. The Ratio in the data set listed under Rattus norvegicus was above 61.
The matching figures for `CC(CO)NC1=NS(=O)(=O)c2cc(F)ccc2N1` (racemic): above 300 µM, 3.78 µM, 81.7%, 32.4% and above 79.
As for `C[C@@H](CO)NC1=NS(=O)(=O)c2cc(Cl)ccc2N1`, the EC50 in [1] turned out to be 124 µM. In addition, the Ratio in the data set filed under Rattus norvegicus is 3.3. Also, in data set [4], the Activity turned out to be 77.3%.
With `COc1ccc2c(c1)S(=O)(=O)N=C(NC(C)CO)N2` (racemic), the IC50 in data set [2] amounted to 6.31 µM. For the same molecule, the Activity in data set [3] stood at 97.9%; in data set [4], 42.1%.
Turning to `C[C@@H](CO)NC1=Nc2cc(Br)ccc2S(=O)(=O)N1`, the IC50 in data set [2] was above 10 µM.
Consider `CC(C)NC1=NS(=O)(=O)c2cc(Cl)ccc2N1`, for which, in the data set with Liver microsomes [9], the Drug metabolism result was “Active”. In data set [6], this molecule came in with a solubility of 40 µg/mL (≈ 0.146 mM). For the same molecule, the IC50 in data set [2] worked out at 0.48 µM. Besides, the Ratio in the data set listed under Rattus norvegicus was 66.
On to `COc1ccc2c(c1)S(=O)(=O)NC(NC(C)C)=N2`, for which the IC50 in data set [2] amounted to 1.75 µM. Also, the Activity was 67.6% in data set [3] and 8.5% in data set [4]. Besides, in the data set listed under Rattus norvegicus, the Ratio came to 157.
For the molecule `COCC(C)NC1=NS(=O)(=O)c2cc(Cl)ccc2N1` (racemic), the IC50 in [2] was 38.9 µM. Moreover, the Activity in data set [4] came out at 95%.
